According to ChEMBL document CHEMBL1145648, “Antibacterial activity in serum of the 3,5-diamino-piperidine translation inhibitors” (Bioorg Med Chem Lett, 2008):
In brackets after ≈: the same amount, converted by molar mass.

Columns and labels:
Assay type in all cases: functional
[1] = system: Escherichia coli; assay: Antibacterial activity against Escherichia coli ATCC 25922 by microdilution method
In short: (§1)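 MIC (µg/ml) by broth microdilution in Mueller Hinton medium per NCCLS guidance; E. coli ATCC 25922 and P. aeruginosa ATCC 27853.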

[2] = system: Pseudomonas aeruginosa; assay: Antibacterial activity against Pseudomonas aeruginosa ATCC 27853 by microdilution method; in short: as §1
[3] = system: Escherichia coli; assay: Inhibition of transcription-translation activity in Escherichia coli
In short: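 Coupled in vitro transcription–translation using E. coli extracts; IC50 in µM.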

[4] = system: Pseudomonas aeruginosa; assay: Antibacterial activity against Pseudomonas aeruginosa by agar dilution method
In short: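 Agar dilution susceptibility testing on Mueller Hinton agar, performed by Fujisawa Pharmaceuticals; MIC50/80/90 denote concentration inhibiting that percent of isolates.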

[5] = system: Escherichia coli; assay: Antibacterial activity against Escherichia coli ATCC 25922 by microdilution method in presence of serum
In short: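 Broth microdilution in MH medium per NCCLS, run with and without 50% mouse serum; MIC (µg/ml) in serum reported as fold shift relative to serum-free MIC; strains E. coli ATCC 25922 and P. aeruginosa ATCC 27853.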

SMILES	MIC [1]	MIC [2]	IC50 [3]	MIC50 [4]	MIC80 [4]	MIC90 [4]	Fold change [5]
Cl.N[C@@H]1C[C@H](N)CN(c2nc(N3C[C@H](N)C[C@H](N)C3)c3[nH]c(Nc4ccc(NC(=O)c5ccc6cccnc6c5O)cc4)nc3n2)C1	8 µg/mL	16 µg/mL	0.4 µM	–	–	–	–
Cl.N[C@@H]1C[C@H](N)CN(c2cc(Nc3ccc(NC(=O)c4cnc5ccccc5c4O)cc3)cc(N3C[C@H](N)C[C@H](N)C3)n2)C1	≥ 64 µg/mL	≤ 0.5 µg/mL	2.2 µM	–	–	–	–
CCn1cc(C(=O)Nc2ccc(Nc3nc(N4C[C@H](N)C[C@H](N)C4)nc(N4C[C@H](N)C[C@H](N)C4)n3)cc2)c(=O)c2cnc(N3CCNCC3)nc21.Cl	32 µg/mL	1 µg/mL	0.9 µM	–	–	–	–
CCn1cc(C(=O)Nc2ccc(Nc3nc(N4C[C@H](N)C[C@H](N)C4)nc(N4C[C@H](N)C[C@H](N)C4)n3)cc2)c(=O)c2cc(F)c(N3CCNCC3)cc21.Cl	≤ 0.5 µg/mL	1 µg/mL	2 µM	–	–	–	–
Cl.N[C@@H]1C[C@H](N)CN(c2nc(Nc3ccc(NC(=O)c4cn(C5CC5)c5cc(N6CCNCC6)c(F)cc5c4=O)cc3)nc(N3C[C@H](N)C[C@H](N)C3)n2)C1	64 µg/mL	2 µg/mL	0.4 µM	–	–	–	–
CCN1CCN(c2cc3c(cc2F)c(=O)c(C(=O)Nc2ccc(Nc4nc(N5C[C@H](N)C[C@H](N)C5)nc(N5C[C@H](N)C[C@H](N)C5)n4)cc2)cn3C2CC2)CC1.Cl	≤ 0.5 µg/mL	2 µg/mL	1.3 µM	–	–	–	–
Cl.N[C@@H]1C[C@H](N)CN(c2nc(Nc3ccc(NC(=O)c4ccc5cccnc5c4O)cc3)nc(N3C[C@H](N)C[C@H](N)C3)n2)C1	4 µg/mL	2 µg/mL	–	–	–	–	–
Cl.N[C@@H]1C[C@H](N)CN(c2nc(Nc3ccc(NC(=O)c4ccc5ccccc5c4)cc3)nc(N3C[C@H](N)C[C@H](N)C3)n2)C1	1 µg/mL	≤ 0.5 µg/mL	24 µM	–	–	–	–
Cl.N[C@@H]1C[C@H](N)CN(c2cc(Nc3ccc(NC(=O)c4ccc5ccccc5c4O)cc3)nc(N3C[C@H](N)C[C@H](N)C3)n2)C1	≤ 0.5 µg/mL	8 µg/mL	18 µM	–	–	–	–
Cl.N[C@@H]1C[C@H](N)CN(c2nc(N3C[C@H](N)C[C@H](N)C3)c3[nH]c(Nc4ccc(NC(=O)c5cnc6ccccc6c5O)cc4)nc3n2)C1	1 µg/mL	1 µg/mL	–	–	–	–	–
Cl.N[C@@H]1C[C@H](N)CN(c2nc(N3C[C@H](N)C[C@H](N)C3)c(Cl)c(Nc3ccc(NC(=O)C4=CN(C5CC5)C5C=C(N6CCNCC6)C(F)=CC5C4=O)cc3)c2Cl)C1 (stereo not given in full)	8 µg/mL	8 µg/mL	0.8 µM	–	–	–	–
CC1COc2c(N3CCNCC3)c(F)cc3c(=O)c(C(=O)Nc4ccc(Nc5nc(N6C[C@H](N)C[C@H](N)C6)nc(N6C[C@H](N)C[C@H](N)C6)n5)cc4)cn1c23.Cl (stereo not given in full)	16 µg/mL	8 µg/mL	1 µM	–	–	–	–
Cl.N[C@@H]1C[C@H](N)CN(c2cc(Nc3ccc(NC(=O)c4ccc5ccccc5c4O)cc3)cc(N3C[C@H](N)C[C@H](N)C3)n2)C1	2 µg/mL	1 µg/mL	26 µM	–	–	–	–
Cl.N[C@@H]1C[C@H](N)CN(c2cc(Nc3ccc(NC(=O)c4ccc5ccccc5c4O)cc3)nc(N3C[C@H](N)C[C@H](N)C3)c2)C1	2 µg/mL	≤ 0.5 µg/mL	16 µM	–	–	–	–
Cl.N[C@@H]1C[C@H](N)CN(c2nc(Nc3ccc(NC(=O)c4ccc5ccccc5c4O)cc3)nc(N3C[C@H](N)C[C@H](N)C3)n2)C1	1 µg/mL	≤ 0.5 µg/mL	24 µM	–	–	–	–
NCC[C@H](O)C(=O)N[C@@H]1C[C@H](N)[C@@H](O[C@H]2O[C@H](CN)[C@@H](O)[C@H](O)[C@H]2O)[C@H](O)[C@H]1O[C@H]1O[C@H](CO)[C@@H](O)[C@H](N)[C@H]1O [AMIKACIN]	–	–	–	4 µg/mL (≈ 6.83 µM)	8 µg/mL (≈ 13.7 µM)	32 µg/mL (≈ 54.6 µM)	–
CC(C)(O/N=C(\C(=O)N[C@@H]1C(=O)N2C(C(=O)[O-])=C(C[n+]3ccccc3)CS[C@H]12)c1csc(N)n1)C(=O)O [CEFTAZIDIME]	–	–	–	2 µg/mL (≈ 3.66 µM)	8 µg/mL (≈ 14.6 µM)	16 µg/mL (≈ 29.3 µM)	–
O=C(N[C@H](CO)[C@H](O)c1ccc([N+](=O)[O-])cc1)C(Cl)Cl [CHLORAMPHENICOL]	–	–	–	> 128 µg/mL	> 128 µg/mL	> 128 µg/mL	–
C[C@@H](O)[C@H]1C(=O)N2C(C(=O)O)=C(SCCNC=N)C[C@H]12 [IMIPENEM ANHYDROUS]	–	–	–	2 µg/mL (≈ 6.68 µM)	16 µg/mL (≈ 53.4 µM)	16 µg/mL (≈ 53.4 µM)	–
CCn1cc(C(=O)O)c(=O)c2ccc(C)nc21 [NALIDIXIC ACID]	–	–	> 100 µM	–	–	–	–

Further lines, with some results ahead:

MIC [1]	MIC [2]	IC50 [3]	MIC50 [4]	MIC80 [4]	MIC90 [4]	SMILES	Fold change [5]
4 µg/mL	1 µg/mL	9 µM	–	–	–	Cl.N[C@@H]1C[C@H](N)CN(c2nc(Nc3ccc(NC(=O)c4cc(Cl)ccc4O)c(O)c3)nc(N3C[C@H](N)C[C@H](N)C3)n2)C1	–
2 µg/mL	1 µg/mL	14 µM	–	–	–	Cl.N[C@@H]1C[C@H](N)CN(c2nc(N3C[C@H](N)C[C@H](N)C3)c(Cl)c(Nc3ccc(NC(=O)c4ccc5ccccc5c4O)cc3)c2Cl)C1	–
1 µg/mL	2 µg/mL	18 µM	–	–	–	Cl.N[C@@H]1C[C@H](N)CN(c2nc3nc(Nc4ccc(NC(=O)c5ccc6ccccc6c5O)cc4)nc(N4C[C@H](N)C[C@H](N)C4)c3[nH]2)C1	–
4 µg/mL	2 µg/mL	11 µM	–	–	–	Cl.N[C@@H]1C[C@H](N)CN(c2nc(Nc3ccc(NC(=O)c4ccccc4O)c(O)c3)nc(N3C[C@H](N)C[C@H](N)C3)n2)C1	–
4 µg/mL	1 µg/mL	5 µM	–	–	–	Cl.N[C@@H]1C[C@H](N)CN(c2nc(Nc3ccc(NC(=O)c4cnc5ccccc5c4O)cc3)nc(N3C[C@H](N)C[C@H](N)C3)n2)C1	–
–	–	–	4 µg/mL	4 µg/mL	8 µg/mL	Cl.N[C@@H]1C[C@H](N)CN(c2nc(Nc3ccc(NC(=O)c4ccc(Cl)cc4)c(O)c3)nc(N3C[C@H](N)C[C@H](N)C3)n2)C1	–
8 µg/mL	≤ 0.5 µg/mL	4 µM	–	–	–	Cl.N[C@@H]1C[C@H](N)CN(c2nc(Nc3ccc(NC(=O)c4cccnc4O)c(O)c3)nc(N3C[C@H](N)C[C@H](N)C3)n2)C1	–
8 µg/mL	4 µg/mL	10 µM	–	–	–	Cl.N[C@@H]1C[C@H](N)CN(c2nc(Nc3ccc(NC(=O)c4ncccc4O)c(O)c3)nc(N3C[C@H](N)C[C@H](N)C3)n2)C1	–
4 µg/mL	≤ 0.5 µg/mL	3 µM	–	–	–	Cl.N[C@@H]1C[C@H](N)CN(c2nc(Nc3ccc(NC(=O)c4cc(Cl)cnc4O)c(O)c3)nc(N3C[C@H](N)C[C@H](N)C3)n2)C1	2
4 µg/mL	1 µg/mL	24 µM	–	–	–	Cl.N[C@@H]1C[C@H](N)CN(c2nc(Nc3ccc(NC(=O)c4cnc5ccccc5c4O)c(Cl)c3)nc(N3C[C@H](N)C[C@H](N)C3)n2)C1	–
4 µg/mL	2 µg/mL	2 µM	–	–	–	CCn1cc(C(=O)Nc2ccc(Nc3nc(N4C[C@H](N)C[C@H](N)C4)nc(N4C[C@H](N)C[C@H](N)C4)n3)cc2)c(=O)c2ccc(C)nc21.Cl	–
1 µg/mL	1 µg/mL	3 µM	–	–	–	CCn1cc(C(=O)Nc2ccc(Nc3nc(N4C[C@H](N)C[C@H](N)C4)nc(N4C[C@H](N)C[C@H](N)C4)n3)cc2)c(=O)c2cc3c(cc21)OCO3.Cl	–
1 µg/mL	1 µg/mL	5 µM	–	–	–	Cl.N[C@@H]1C[C@H](N)CN(c2nc(Nc3ccc(NC(=O)c4cnc5ccccc5c4O)c(O)c3)nc(N3C[C@H](N)C[C@H](N)C3)n2)C1	–
2 µg/mL	2 µg/mL	12 µM	–	–	–	Cl.N[C@@H]1C[C@H](N)CN(c2cc(Nc3ccc(NC(=O)c4ccc5ccccc5c4O)cc3)cc(N3C[C@H](N)C[C@H](N)C3)c2)C1	–
–	–	–	8 µg/mL (≈ 15.5 µM)	32 µg/mL (≈ 61.8 µM)	64 µg/mL (≈ 124 µM)	CCN1CCN(C(=O)N[C@@H](C(=O)N[C@@H]2C(=O)N3[C@@H]2SC(C)(C)[C@@H]3C(=O)O)c2ccccc2)C(=O)C1=O [PIPERACILLIN]	–
–	–	–	32 µg/mL (≈ 72 µM)	64 µg/mL (≈ 144 µM)	64 µg/mL (≈ 144 µM)	CN(C)[C@@H]1C(O)=C(C(N)=O)C(=O)[C@@]2(O)C(O)=C3C(=O)c4c(O)cccc4[C@@](C)(O)[C@H]3C[C@@H]12 [TETRACYCLINE]	–
